Data taken from article PMC10586521 (Journal of medicinal chemistry, 2023).

Experiments:
Assay type in all cases: cell-based
[1] = tested on: SF2; assay: qRT-PCR, SF2 RNA expression in HCT116 cells; conditions: for down regulation of SF2 expression: HCT116, 4 h, ~20 times GI50; for SF2 expression: HCT116, 24 h, 100-500 nM
[2] = tested on: HCT116 colorectal carcinoma cells; assay: MTS cell viability / cell growth inhibition assay in HCT116 cells; conditions: for GI50: Homo sapiens, HCT-116, 72 h; for fold loss in cell growth inhibitory activity (GI50) compared to 1 / fold less effective (GI50) compared to 17S-FD-895: HCT116 cells, 72 h; for fold loss in cell growth inhibitory activity (GI50) compared to 1: relative to FD-895 (1); for fold less effective (GI50) compared to 17S-FD-895: comparator printed as 17S-FD-895 (1a); for fold loss in activity: comparator not stated, side chain terminus modification
[3] = tested on: HCT116 tumor cells; assay: qRT-PCR splice modulation, overall profile over the gene panel in HCT116 cells; conditions: HCT116, 24 h, 100, 250 and 500 nM
[4] = tested on: PLK-1; assay: qRT-PCR splice modulation, PLK-1 exon skipping/expression in HCT116 cells; conditions: for PLK-1 expression/splicing: HCT116, 24 h, 100-500 nM; for effect on exon 3 inclusion in PLK-1: HCT116, 4 h, ~20 times GI50
Procedure, shortened: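 HCT116 (ATCC, mycoplasma-tested, ≤5 passages) in supplemented McCoy's 5a with 0.5% DMSO, exposed 4 h or 24 h (100, 250, 500 nM); untreated control. Total RNA isolated, 1 μg DNase I-treated, cDNA made; qPCR on 5 ng cDNA with primers for intron retention/exon skipping. Cycling: 95 °C 10 min; 40× (95 °C 30 s, 55 °C 60 s, 72 °C 60 s). 2−ΔΔCT vs GAPDH, untreated set to 1.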

[5] = tested on: SF3A1; assay: qRT-PCR splice modulation, SF3A1 intron retention in HCT116 cells; conditions: for SF3A1 intron 6 retention: HCT116, 4 h, ~20 times GI50, relative to 1; for SF3A1 intron retention: HCT116, 24 h, 100-500 nM, compared to 1
[6] = tested on: SF3B2; assay: qRT-PCR splice modulation, SF3B2 intron retention in HCT116 cells
[7] = tested on: DNAJB1; assay: qRT-PCR splice modulation, DNAJB1 intron retention in HCT116 cells; conditions: for DNAJB1 intron 2 retention: HCT116, 4 h, ~20 times GI50, relative to 1; for DNAJB1 intron retention: HCT116, 24 h, 100-500 nM, compared to 1
[8] = tested on: SF3A3; assay: qRT-PCR splice modulation, SF3A3 intron retention in HCT116 cells; conditions: HCT116, 24 h, 100-500 nM, compared to 1
Procedure, shortened: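 HCT116 cells (ATCC, mycoplasma-tested, ≤5 passages), supplemented McCoy's 5a with 0.5% DMSO, treated 24 h at 100, 250 or 500 nM; untreated cells as control. Total RNA extracted, 1 μg DNase I-treated, converted to cDNA; qPCR on 5 ng cDNA using intron-retention primers, 95 °C 10 min then 40 cycles 95/55/72 °C. Levels by 2−ΔΔCT relative to GAPDH, untreated = 1.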

[9] = tested on: AURKA; assay: qRT-PCR splice modulation, AURKA exon skipping/expression in HCT116 cells; conditions: HCT116, 24 h, 100-500 nM
[10] = HCT116, 4 h, ~20 times GI50, compared to 1
[11] = HCT116, 24 h, 100-500 nM, compared to 1

CC[C@H](OC)[C@@H](C)[C@H]1O[C@@H]1[C@H](O)[C@H](C)/C=C/C=C(\C)[C@H]1OC(=O)C[C@H](O)CC[C@@](C)(O)[C@@H](OC(C)=O)/C=C/[C@@H]1C [Compound 1, FD-895]
down regulation of SF2 expression [1]: highest efficacy | SF2 expression [1]: weak efficacy | GI50 [2]: < 0.01 µM | overall splicing activity over the genes tested [3]: altered the splicing of nearly all genes tested | PLK-1 expression/splicing [4]: weak efficacy

CC[C@H](OC)[C@@H](C)[C@H]1O[C@@H]1[C@H](O)[C@H](C)/C=C/C=C(\C)[C@H]1OC(=O)C[C@@H](O)CC[C@@](C)(O)[C@@H](OC(C)=O)/C=C/[C@@H]1C [Compound 1a, 3S-FD-895]
SF3A1 intron 6 retention [5]: more effective than 1 | GI50 [2]: < 0.01 µM | SF3B2 intron retention [6, 10]: improved efficacy | effect on exon 3 inclusion in PLK-1 [4]: most potent effect | DNAJB1 intron 2 retention [7]: highest level of intron retention

CC[C@H](OC)[C@@H](C)[C@H]1O[C@@H]1[C@H](O)[C@H](C)/C=C/C=C(\C)[C@H]1OC(=O)C[C@H](O)CC[C@@](C)(O)[C@H](OC(C)=O)/C=C/[C@@H]1C [Compound 1b, 7R-FD-895]
fold loss in cell growth inhibitory activity (GI50) compared to 1 [2]: 300 fold | overall splicing activity over the genes tested [3]: loss of splicing activity | effect on exon 3 inclusion in PLK-1 [4]: most potent effect

CC[C@H](OC)[C@@H](C)[C@H]1O[C@@H]1[C@H](O)[C@H](C)/C=C/C=C(\C)[C@@H]1OC(=O)C[C@H](O)CC[C@@](C)(O)[C@@H](OC(C)=O)/C=C/[C@H]1C [Compound 1c, 10R,11R-FD-895]
fold loss in cell growth inhibitory activity (GI50) compared to 1 [2]: 21,700 fold

CC[C@H](OC)[C@@H](C)[C@H]1O[C@@H]1[C@@H](O)[C@H](C)/C=C/C=C(\C)[C@H]1OC(=O)C[C@H](O)CC[C@@](C)(O)[C@@H](OC(C)=O)/C=C/[C@@H]1C [Compound 1d, 17S-FD-895]
SF3A1 intron retention [5]: dose dependent-increase intron retention | SF2 expression [1]: decreased effect | GI50 [2]: < 0.01 µM | SF3B2 intron retention [6, 11]: dose dependent-increase intron retention | PLK-1 expression/splicing [4]: decreased effect | DNAJB1 intron retention [7]: decreased level of intron retention

CC[C@H](OC)[C@@H](C)[C@H]1O[C@@H]1[C@H](OC)[C@H](C)/C=C/C=C(\C)[C@H]1OC(=O)C[C@H](O)CC[C@@](C)(O)[C@@H](OC(C)=O)/C=C/[C@@H]1C [Compound 1e, 17-methoxy-FD-895]
SF3A1 intron 6 retention [5]: more effective than 1 | SF3B2 intron retention [6, 10]: improved efficacy | overall splicing activity over the genes tested [3]: comparable or slightly reduced splice modulatory activity | DNAJB1 intron 2 retention [7]: highest level of intron retention

CC[C@H](OC)[C@@H](C)[C@H]1O[C@@H]1[C@@H](OC)[C@H](C)/C=C/C=C(\C)[C@H]1OC(=O)C[C@H](O)CC[C@@](C)(O)[C@@H](OC(C)=O)/C=C/[C@@H]1C [Compound 1f, 17-methoxy-17S-FD-895]
SF3A1 intron 6 retention [5]: more effective than 1 | fold loss in cell growth inhibitory activity (GI50) compared to 1 [2]: 21 fold

CC[C@H](OC)[C@@H](C)[C@H]1O[C@@H]1[C@@H](O)[C@H](C)/C=C/C=C(\C)[C@H]1OC(=O)C[C@@H](O)CC[C@@](C)(O)[C@@H](OC(C)=O)/C=C/[C@@H]1C [Compound 1g, 3S,17S-FD-895]
SF3A3 intron retention [8]: comparable intron retention | SF3A1 intron retention [5]: expected loss in intron retention | down regulation of SF2 expression [1]: highest efficacy | SF2 expression [1]: reduced ability to inhibit SF2 expression | fold less effective (GI50) compared to 17S-FD-895 [2]: 52 fold | fold loss in cell growth inhibitory activity (GI50) compared to 1 [2]: 75 fold | SF3B2 intron retention [6, 10]: improved efficacy | SF3B2 intron retention [6, 11]: expected loss in intron retention | PLK-1 expression/splicing [4]: reduced PLK-1 expression | DNAJB1 intron 2 retention [7]: highest level of intron retention | DNAJB1 intron retention [7]: expected loss in intron retention

CC[C@H](OC)[C@@H](C)[C@H]1O[C@@H]1[C@@H](O)[C@H](C)/C=C/C=C(\C)[C@H]1OC(=O)C[C@H](O)CC[C@@](C)(O)[C@H](OC(C)=O)/C=C/[C@@H]1C [Compound 1h, 7R,17S-FD-895]
fold less effective (GI50) compared to 17S-FD-895 [2]: 318 fold

CC[C@H](OC)[C@@H](C)[C@@H]1O[C@H]1[C@@H](O)[C@H](C)/C=C/C=C(\C)[C@H]1OC(=O)C[C@H](O)CC[C@@](C)(O)[C@@H](OC(C)=O)/C=C/[C@@H]1C [Compound 1i, 17S,18S,19S-FD-895]
SF3A1 intron 6 retention [5]: more effective than 1 | fold loss in activity [2]: 100 fold | overall splicing activity over the genes tested [3]: drastic reduction in splicing activity | PLK-1 expression/splicing [4]: increased the RNA expression

CC[C@@H](OC)[C@H](C)[C@H]1O[C@@H]1[C@@H](O)[C@H](C)/C=C/C=C(\C)[C@H]1OC(=O)C[C@H](O)CC[C@@](C)(O)[C@@H](OC(C)=O)/C=C/[C@@H]1C [Compound 1j, 17S,20S,21R-FD-895]
AURKA expression [9]: reducing the expression of AURKA at 500 nM | SF3A1 intron 6 retention [5]: more effective than 1 | fold loss in activity [2]: 100 fold | overall splicing activity over the genes tested [3]: splicing profile comparable to 1i
